From PubChem
An excerpt weighted towards active compounds, which were near 2.2% of everything screened.
MT stabilize HCS = microtubule stabilizers in HeLa cells, primary screen, imaging, high-content imaging; % tubulin-high responders, % at 10 µM; hit rate 0.83% among 200,000; HeLa tubulin immunostaining HCS, 24 h; share of cells brighter than vehicle mean+2SD;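 active means plate Z-score above 3 for both tubulin-high and condensed-nucleus cell shares, with cell loss under 80%, at 10 µM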;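 further: anti alpha tubulin signal scored within the nucleus-defined area of each cell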
BaF3 parental = parental Ba/F3 cell viability inhibition, counter-screen for JAK2V617F inhibitor project, murine pro-B, CellTiter-Glo luminescence; inhibition, % at 5.6 µM; hit rate 1.1% among 220,000; CellTiter-Glo ATP luminescence;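 active means inhibition above a per-campaign cutoff, the mean inhibition of all tested compounds plus 3 SD, cut at about 27% in these data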
Ba/F3 V617F tox = reduced viability of JAK2V617F-dependent Ba/F3 cells, primary screen, JAK2V617F inhibitor project, cell-based, Ba/F3 EpoR-JAK2V617F, luminescence; ATP luminescence; inhibition, % at 5.6 µM; hit rate 1.1% among 220,000; AID 1446, 2008;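 active means inhibition above the campaign mean plus 3 SD over all tested compounds, cut at about 24% in these data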;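 further: cytokine-independent growth of Ba/F3 cells driven by EpoR plus mutant JAK2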
IEC-6 cytotox = cytotoxicity in IEC-6 intestinal epithelial cells, primary screen, cytotoxicity control for KLF5 inhibitor project, cell-based, luminescence; IEC-6 cytotoxicity, luminescence viability; inhibition, % at 5 µM; hit rate 0.78% among 290,000; AID 1825, 2009; in the data active means inhibition above about 22%
APP transl inh = inhibitors of APP translation via 5'UTR reporter, primary screen, APP 5'UTR luciferase, SH-SY5Y cells; SH-SY5Y APP 5'UTR-luciferase reporter, luminescence; inhibition, % at 2 µM; hit rate 0.82% among 190,000;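 active means inhibition above a set limit, derived from the sample mean plus 3 SD, cut at about 45% in these data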
bCat nuc transl = modulators of beta-catenin nuclear translocation, primary screen, imaging, HeLa cells, immunofluorescence, high-content | nuclear translocation activity, % at 5 µM | hit rate 0.3% among 190,000;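 active means nuclear translocation activity above 50% at 5 µM, with a well cell count of 50 or more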;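 further: per-cell ratio of nuclear to cytoplasmic median beta-catenin stain intensity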
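Signal – beta-catenin immunofluorescence imaging with DAPI · Test system – human HeLa cell line · Dosing – 5 µM primary single dose, 0.1% DMSO, 0.02–20 µM confirmation series · Measure – % activation, nuclear-to-cytoplasmic median beta-catenin signal ratio per cell · Incubation – 24 h compound exposure at 37°C, 5% CO2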
Hits are given with their value; - = inactive; . = no result shown.

SMILES	MT stabilize HCS	BaF3 parental	Ba/F3 V617F tox	IEC-6 cytotox	APP transl inh	bCat nuc transl
COc1ccc2oc(=N)c(C(=O)Nc3ccccc3Cl)cc2c1	.	.	.	-	.	.
Cc1c(Cc2ccccc2)sc(NC(=O)/C=C/c2cccc3ccccc23)c1C(N)=O	18.2	-	-	-	-	-
COc1ccc2ccccc2c1/C=N/Nc1ccc(Cl)c(C(=O)O)c1	.	.	.	-	.	.
COc1ccc(NC(=O)CN(C)S(=O)(=O)c2ccc3c(c2)CC(C)N3C(C)=O)cc1OC (centres undefined)	.	.	.	-	.	.
CCOc1cc(/C=C(\CC(=O)O)c2nc3ccccc3s2)ccc1OC	-	41	-	-	-	-
CCOC(=O)c1[nH]c2ccc(OC)cc2c1NC(=S)N1CCN(C(=O)OCC)CC1	-	-	-	-	-	-
S=C(Nc1cccc(Cl)c1Cl)N1CCC2(CC1)OCCO2	-	30	-	-	-	-
CN1C/C(=C/c2cccnc2)C(=O)/C(=C/c2cccnc2)C1	52.7	-	-	-	88.7	-
COC(=O)N/N=C/c1cc(N=Nc2ccccc2)ccc1O	.	-	-	-	.	-
Cc1ccc(C(=O)C[n+]2cc(-c3ccc(C)cc3)n3c2CCCCC3)cc1	-	89	102	-	-	-
COc1cc(C2Nc3ccc4ncccc4c3C3=C2C(=O)CCC3)cc(OC)c1OC (centres undefined)	-	-	-	-	-	-
O=C(/C=C/c1ccco1)NC(=S)Nc1cccc(-c2nc3ccccc3o2)c1	28	-	-	-	-	54
O=C(N/N=C\c1cc(Br)cs1)C1COc2ccccc2O1 (centres undefined)	43	-	-	-	-	-
Cc1cccc(-n2c(CNC(=O)c3cccc([N+](=O)[O-])c3C)n[nH]c2=S)c1	14	-	-	-	-	-
CCSc1ccc2cc(OC)ccc2[n+]1CC	-	88	82	-	-	-
NC(N)=N/N=C/c1ccc(OS(=O)(=O)c2ccccc2)cc1	9.2	-	-	-	-	-
c1ccc(CNc2ncnc3c2cnn3-c2ccccc2)cc1	54	-	-	-	-	-
C(#Cc1ccccc1)CN1CCCCC1	-	-	-	-	-	-
COc1ccc(NC(=O)Cn2ncn3nc(-c4ccc(OC)cc4)cc3c2=O)cc1	.	.	.	-	.	.
CCn1ccc2cc(OC)ccc2c1=S	-	-	-	-	-	-
CCCC(=O)N(CCN1CCOCC1)c1nc2c(F)cc(F)cc2s1	.	.	.	-	.	.
COC(=O)N/N=C/c1ccccc1OCc1ccccc1	-	-	-	-	-	-
c1ccc(-c2cc(-c3nnc4n3N=C(c3ccc5ccccc5c3)CS4)[nH]n2)cc1	21	-	-	-	-	-
CC[N+](CC)(CC#Cc1ccccc1)CC#Cc1ccccc1	.	66.8	89.3	-	.	-
O=C(c1ccc2ncsc2c1)N1CCN(c2ccccc2Cl)CC1	-	-	-	-	-	-
SMILES	MT stabilize HCS	BaF3 parental	Ba/F3 V617F tox	IEC-6 cytotox	APP transl inh	bCat nuc transl
CC12CN(NC(=O)c3ccccc3F)C3(C#N)CC1CCC23C (centres undefined)	-	90.0	-	-	-	-
COc1ccccc1OCCSc1nc2ccccc2c(=O)[nH]1	-	95	-	-	-	-
O=C(Nc1ccc(Cl)cc1)Nc1ccc(N2CCCC2)c(S(=O)(=O)Nc2ccccc2Cl)c1	-	37	53	-	-	-
O=C(/C=C/c1ccc(O)cc1)c1ccc(NC2=C(N3CCCCC3)C(=O)c3ccccc3C2=O)cc1	-	-	-	-	-	-
CCCOc1nc(C)cc(COC)c1C(N)=O	-	-	-	-	-	-
NC(=O)c1c(NC(=O)CSc2nnc(-c3ccco3)n2-c2ccccc2)sc2c1CCC2	23	-	-	-	-	-
COc1ccccc1C(=O)NCC(=O)N/N=C/c1ccc([N+](=O)[O-])cc1	-	48	-	-	-	-
CCOc1ccc(CCNC(=O)C2CCN(S(=O)(=O)N3CCCCC3)CC2)cc1OCC	-	92.6	-	-	-	-
NC(=O)CN1C(=O)C(=O)N(Cc2ccccc2)C1=O	.	.	.	-	.	.
NS(=O)(=O)c1ccc(CCNC(=O)c2cc(-c3ccccn3)nc3ccc(Br)cc23)cc1	-	-	-	-	-	-
